The values that follow come from ChEMBL document CHEMBL3822403, “Discovery, Optimization, and Biological Evaluation of Sulfonamidoacetamides as an Inducer of Axon Regeneration” (J Med Chem, 2016).

Data set [1] deals with Cerebral cortex neuron. The data set is described as follows: Induction of neurite outgrowth in Sprague-Dawley rat primary cortical neurons at 1 to 10 uM after 48 hrs by DAPI staining based confocal fluorescence image analyzer. The format is functional, cell-based. Summed up: (§1)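 E18 Sprague-Dawley rat hippocampus and cortex dissociated separately, seeded at 2,000 cells/well in Neurobasal/B27 with 2 mM glutamate; after 24 h treated 48 h. Fixed, stained anti-βIII tubulin with DAPI nuclei; four fields per well imaged at 10x, neurite total length per neuron; mean ± SD, n=3.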

Data set [2] has as its system P19. The experiment in a line: Induction of neurite outgrowth in mouse P19 cells transfected with neuroD2 at 10 uM after 48 hrs by DAPI staining based confocal fluorescence image analyzer relative to control. The data set is classed as functional. Summed up:
(§2)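 P19 cells transfected with NeuroD2 cDNA, replated 12 h later at 8,000 cells/well in MEM, 5% FBS, 1 mM pyruvate, 2 mM glutamate; after 24 h compound exposure 48 h. βIII tubulin immunofluorescence with DAPI, four fields/well imaged at 10x, neurite outgrowth relative to DMSO-treated cells.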

Data set [3] has as its system Hippocampal neurone. The data set is described as follows: Induction of neurite outgrowth in Sprague-Dawley rat primary hippocampal neurons after 48 hrs by DAPI staining based confocal fluorescence image analyzer. The format is functional. Summed up: as §1
Data set [4] is described as follows: Metabolic stability in mouse liver S9 fraction assessed as compound remaining after 30 mins. The following applies: read-out: Stability. The format is ADME, subcellular.
The test system of data set [5] is P19. The experiment in a line: Induction of neurite outgrowth in mouse P19 cells transfected with neuroD2 <1 uM after 48 hrs by DAPI staining based confocal fluorescence image analyzer relative to control. The format is functional, cell-based. Summed up: as §2
Data set [6] deals with P19. The experiment in a line: Induction of neurite outgrowth in mouse P19 cells transfected with neuroD2 at 10 to 20 uM after 48 hrs by DAPI staining based confocal fluorescence image analyzer relative to control. The data set is classed as functional. Summed up:
as §2

Data set [7] deals with Rattus norvegicus. The experiment in a line: Induction of axonal outgrowth of RGC in Sprague-Dawley rat optic nerve injury model assessed as regeneration of 500 to 1500 um crushed optic nerves at 0.22 ug/eye administered intravitreously once in 4 days for 3 weeks by measuring optic nerve injury by GAP-43 expression based microscopy (reference value: 0.22 +/- 0.081). The data set is classed as functional.

The source made the active and inactive calls. The rule behind the calls is not given here.

As to `COc1ccc(NC(=O)CN(c2ccccc2OC)S(=O)(=O)c2ccc(C)cc2)c(OC)c1`, the result in data set [1] and in data set [3] was Active. Moreover, in data set [2], the “fold change (FC)” value amounted to 2.7.
Take `CCOc1ncccc1NC(=O)CN(c1ccccc1OC)S(=O)(=O)c1ccc(C)cc1`: the result in data set [1] and in data set [3] was Active. Also, the “fold change (FC)” value in data set [2] is 2.1.
In the case of `COc1ccccc1N(CC(=O)Nc1ncccc1OC)S(=O)(=O)c1ccc(C)cc1`, the outcome in data set [1] and in data set [3] was Active. Further, the “fold change (FC)” value in data set [2] came out at 1.6.
Turning to `COc1ccccc1N(CC(=O)Nc1ccccc1)S(=O)(=O)c1ccc(C)cc1`, the result in data set [1] and in data set [3] was Active. Also, the “fold change (FC)” value in data set [2] amounted to 2.
On to `COc1cccc(NC(=O)CN(c2ccccc2OC)S(=O)(=O)c2ccc(C)cc2)c1`, for which the outcome in data set [1] and in data set [3] was Active. Besides, in data set [2], the “fold change (FC)” value is listed as 1.8.
Turning to `COc1ccccc1N(CC(=O)Nc1cccnc1OC(C)C)S(=O)(=O)c1ccc(C)cc1`, the result in data set [1] and in data set [3] was Active. Moreover, the “fold change (FC)” value in data set [2] was determined as 2.3.
Consider `COc1ccccc1N(CC(=O)Nc1ccccc1F)S(=O)(=O)c1ccc(C)cc1`, for which the outcome in data set [1] and in data set [3] was Active. In data set [2], the “fold change (FC)” value worked out at 2.1.
For `COc1ccc(OC)c(NC(=O)CN(c2ccccc2OC)S(=O)(=O)c2ccc(SC)cc2)c1`, the result in data set [1] and in data set [3] was Active. In addition, the “fold change (FC)” value in data set [2] was found to be 3.2.
In the case of `COc1ccccc1N(CC(=O)Nc1cnc2ccccc2c1)S(=O)(=O)c1ccc(C)cc1`, the outcome in data set [1] and in data set [3] was Active. Further, the “fold change (FC)” value in data set [2] was 3.6.
For `CCOc1ccccc1NC(=O)CN(c1ccccc1F)S(=O)(=O)c1ccc(C)cc1`, the result in data set [1] and in data set [3] was Active. Further, the “fold change (FC)” value in data set [2] came to 2.9.
Regarding `COc1ccccc1N(CC(=O)Nc1ncc[nH]1)S(=O)(=O)c1ccc(C)cc1`, in data set [3], the outcome was Active.
Regarding `CCOc1ccccc1NC(=O)CN(c1ccccc1C)S(=O)(=O)c1ccc(C)cc1`, the result in data set [1] and in data set [3] was Active. In addition, the “fold change (FC)” value in data set [2] was determined as 2.6.
On to `CC(=O)Nc1ccc(O)cc1` [ACETAMINOPHEN], for which the remaining at 0.5 h in data set [4] was found to be 97.7%.
As to `CCOc1ccccc1NC(=O)CN(c1ccccc1OC)S(=O)(=O)c1ccc(C)cc1`, the result in data set [1] and in data set [3] was Active. Moreover, the outcome in data set [5] was inactive. Further, the “fold change (FC)” value in data set [6] came out at 3.2. The remaining at 0.5 h in data set [4] is 0.7%.
Consider `COc1ccncc1NC(=O)CN(c1ccccc1OC)S(=O)(=O)c1ccc(SC)cc1`, for which the outcome in data set [1] and in data set [3] was Active. Also, the “fold change (FC)” value in data set [2] is listed as 3.9.
For the molecule `COc1ccccc1N(CC(=O)Nc1cccnc1OC)S(=O)(=O)c1ccc(C)cc1`, the result in data set [1] and in data set [3] was Active. The “fold change (FC)” value in data set [2] turned out to be 2.8.
For the molecule `COc1ccncc1NC(=O)CN(c1ccccc1OC)S(=O)(=O)c1ccc(C)cc1`, the outcome in data set [1] and in data set [3] was Active. Besides, the “fold change (FC)” value in data set [2] is reported as 4.2. Also, the remaining at 0.5 h in data set [4] amounted to 61.2%. Besides, in data set [7], the Activity came out at 0.7.
Consider `CCOc1ccccc1NC(=O)CN(c1ccccc1Cl)S(=O)(=O)c1ccc(C)cc1`, for which the result in data set [1] and in data set [3] was Active. Also, in data set [2], the “fold change (FC)” value came to 2.6.
For `COc1ccncc1NC(=O)CN(c1ccccc1OC)S(=O)(=O)c1ccc(Br)cc1`, the result in data set [1] and in data set [3] was Active. Moreover, the “fold change (FC)” value in data set [2] was 3.7.
Consider `CCOc1ccccc1NC(=O)CN(c1ccccc1)S(=O)(=O)c1ccc(C)cc1`, for which the result in data set [1] and in data set [3] was Active. The “fold change (FC)” value in data set [2] turned out to be 2.5.
Consider `COc1ccc(OC)c(NC(=O)CN(c2ccccc2OC)S(=O)(=O)c2ccc(Br)cc2)c1`, for which the outcome in data set [1] and in data set [3] was Active. Also, in data set [2], the “fold change (FC)” value turned out to be 5.
Regarding `COc1ccc(NC(=O)CN(c2ccccc2OC)S(=O)(=O)c2ccc(Cl)cc2)c(OC)c1`, the result in data set [1] and in data set [3] was Active. Besides, the “fold change (FC)” value in data set [2] is on record as 4.2. The remaining at 0.5 h in data set [4] is 0.4%.
Regarding `COc1ccc(OC)c(NC(=O)CN(Cc2ccc(C)cc2)c2ccccc2OC)c1`, the outcome in data set [3] was Active.
As for `COc1ccccc1N(CC(=O)Nc1ccc2ncccc2c1)S(=O)(=O)c1ccc(C)cc1`, the result in data set [1] and in data set [3] was Active. Moreover, the “fold change (FC)” value in data set [2] was 1.
As for `COc1ccccc1N(CC(=O)Nc1nccs1)S(=O)(=O)c1ccc(C)cc1`, the result in data set [3] was Active.
As to `COc1ccc(OC)c(NC(=O)CN(c2ccccc2OC)S(=O)(=O)c2ccc(F)cc2)c1`, the result in data set [1] and in data set [3] was Active. Further, in data set [2], the “fold change (FC)” value was 2.5.
With `CCOc1ccccc1NC(=O)CN(c1cccc(OC)c1)S(=O)(=O)c1ccc(C)cc1`, the outcome in data set [1] and in data set [3] was Active. Moreover, the “fold change (FC)” value in data set [2] amounted to 3.1.
For the molecule `COC(=O)c1ccccc1NC(=O)CN(c1ccccc1OC)S(=O)(=O)c1ccc(C)cc1`, the outcome in data set [1] and in data set [3] was Active. For the same molecule, the “fold change (FC)” value in data set [2] is reported as 3. Moreover, the remaining at 0.5 h in data set [4] stood at 0.3%.
Turning to `COc1ccc(S(=O)(=O)N(CC(=O)Nc2cc(OC)ccc2OC)c2ccccc2OC)cc1`, the result in data set [1] and in data set [3] was Active. Moreover, the “fold change (FC)” value in data set [2] is reported as 2.3. In data set [4], the remaining at 0.5 h came to 0.4%.
`CCc1ccccc1NC(=O)CN(c1ccccc1OC)S(=O)(=O)c1ccc(C)cc1`: in data set [2], the “fold change (FC)” value is reported as 0.8. Besides, the outcome in data set [3] was Active.
Take `COc1ccccc1N(CC(=O)Nc1ccccc1Br)S(=O)(=O)c1ccc(C)cc1`: the outcome in data set [1] and in data set [3] was Active. Further, the “fold change (FC)” value in data set [2] is 2.1.
`COc1ccc(CCN(C)CCCC(C#N)(c2ccc(OC)c(OC)c2)C(C)C)cc1OC` (stereo not drawn) [VERAPAMIL]: the remaining at 0.5 h in data set [4] came out at 23.1%.
In the case of `CCOc1ccccc1CNC(=O)CN(c1ccccc1OC)S(=O)(=O)c1ccc(C)cc1`, the result in data set [3] was Active.
On to `COc1ccc(OC)c(NC(=O)CN(C(=O)c2ccc(Cl)cc2)c2ccccc2OC)c1`, for which the “fold change (FC)” value in data set [2] came to 1. For the same molecule, in data set [3], the outcome was Active.
For `COc1ccccc1N(CC(=O)Nc1cccc2ncccc12)S(=O)(=O)c1ccc(C)cc1`, the outcome in data set [1] and in data set [3] was Active. In data set [2], the “fold change (FC)” value turned out to be 1.3.
